Test results: ChEMBL document CHEMBL4325901, “Novel multitarget-directed ligands targeting acetylcholinesterase and σ1 receptors as lead compounds for treatment of Alzheimer's disease: Synthesis, evaluation, and structural characterization of their complexes with acetylcholinesterase” (Eur J Med Chem, 2019)
The source made the active and inactive calls. The rule behind the calls is not given here.

Experiments:
[1] = target: T1, 5-hydroxytryptamine receptor 4 (Homo sapiens, UniProt Q13639); test: Displacement of [3H]-GR113808 from recombinant human 5-HT4BR expressed in membranes after 60 mins
[2] = target: T1, 5-hydroxytryptamine receptor 4; test: Displacement of [3H]-GR113808 from recombinant human 5-HT4BR expressed in membranes at 1 uM after 60 mins relative to control
Procedure, shortened: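 Crude membranes from a stable recombinant cell line expressing 5-HT4B were incubated in duplicate at 25 °C for 60 min with compound at 10^-6 or 10^-8 M and 0.2 nM [3H]-GR113808 in 25 mM Tris, pH 7.4. They were filtered through polyethylenimine-presoaked GF/C filters and washed three times with ice-cold Tris. Nonspecific binding was defined with serotonin.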

Acetylcholinesterase [3] = target: T2, Acetylcholinesterase (Homo sapiens, UniProt P22303); test: Inhibition of human erythrocytes AChE using acetylthiocholine iodide as substrate preincubated for 5 mins followed by substrate addition measured at 1 min time interval for 10 mins by Ellman's method
Acetylcholinesterase [4] = target: T2, Acetylcholinesterase; test: Non-competitive inhibition of human erythrocytes AChE up to 1 uM using varying levels of acetylthiocholine iodide substrate preincubated for 5 mins followed by substrate addition measured at 1 min time interval for 10 mins by Lineweaver-Burk plot analysis
[5] = target: Sigma non-opioid intracellular receptor 1 (Homo sapiens, UniProt Q99720); test: Displacement of [3H]-(+)-pentazocine from sigma-1 receptor in human Jurkat cell membranes after 2 hrs by liquid scintillation counting method
[6] = target: T1, 5-hydroxytryptamine receptor 4; test: Antagonist activity at 5-HT4R (unknown origin) expressed in CHO cells assessed as reduction in intracellular cAMP accumulation after 15 mins by radio-immunoassay; format: functional, cell-based
[7] = target: T1, 5-hydroxytryptamine receptor 4; test: Agonist activity at 5-HT4R (unknown origin) expressed in CHO cells assessed as intracellular cAMP accumulation after 15 mins by radio-immunoassay; format: functional, cell-based
Procedure, shortened: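 Stably transfected CHO cells grown to confluence, serum-starved 4 h, then preincubated 15 min in serum-free medium with 5 mM theophylline, 10 mM pargyline and […] to block endogenous 5-HT1B receptors. 5-HT or test compound added for a further 15 min. Stopped with ice-cold ethanol, 30 min at room temperature, ethanol fraction dried, cAMP quantified by competitive radioimmunoassay.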

Mus musculus [8] = test: Cognition enhancing effect in Swiss mouse assessed as protection against dizocilpine-induced long term non-spatial memory impairment by measuring increase in step-through latency at 0.1 mg/kg, ip pretreated for 10 mins followed by dizocilpine treatment and measured after 20 mins by passive avoidance test relative to control; format: functional
Procedure, shortened: (§1)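 Male Swiss mice, 6 weeks, 32 g, groups of 12e16. Compounds dissolved in 10% DMSO in saline, diluted in saline; vehicle 2% DMSO in saline. Given IP 10 min before dizocilpine 0.15 mg/kg IP, 20 min before Y-maze session (alternation % and arm entries) or passive-avoidance training (footshock 3 s on entering dark compartment; step-through latency).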

Mus musculus [9] = test: Cognition enhancing effect in Swiss mouse assessed as protection against dizocilpine-induced spatial memory impairment by measuring spontaneous alternation performance at 0.1 to 1 mg/kg, ip pretreated for 10 mins followed by dizocilpine treatment and measured after 20 mins by Y-maze test; format: functional, organism-based; procedure, shortened: as §1

Sequence of Sigma non-opioid intracellular receptor 1 (Q99720 whole entry): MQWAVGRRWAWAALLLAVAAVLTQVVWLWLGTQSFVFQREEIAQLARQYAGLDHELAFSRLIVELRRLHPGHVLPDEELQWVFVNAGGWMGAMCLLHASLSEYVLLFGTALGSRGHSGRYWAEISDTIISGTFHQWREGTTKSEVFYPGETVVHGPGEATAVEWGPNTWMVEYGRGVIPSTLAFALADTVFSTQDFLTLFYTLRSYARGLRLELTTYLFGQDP
T2 sequence (P22303 whole entry): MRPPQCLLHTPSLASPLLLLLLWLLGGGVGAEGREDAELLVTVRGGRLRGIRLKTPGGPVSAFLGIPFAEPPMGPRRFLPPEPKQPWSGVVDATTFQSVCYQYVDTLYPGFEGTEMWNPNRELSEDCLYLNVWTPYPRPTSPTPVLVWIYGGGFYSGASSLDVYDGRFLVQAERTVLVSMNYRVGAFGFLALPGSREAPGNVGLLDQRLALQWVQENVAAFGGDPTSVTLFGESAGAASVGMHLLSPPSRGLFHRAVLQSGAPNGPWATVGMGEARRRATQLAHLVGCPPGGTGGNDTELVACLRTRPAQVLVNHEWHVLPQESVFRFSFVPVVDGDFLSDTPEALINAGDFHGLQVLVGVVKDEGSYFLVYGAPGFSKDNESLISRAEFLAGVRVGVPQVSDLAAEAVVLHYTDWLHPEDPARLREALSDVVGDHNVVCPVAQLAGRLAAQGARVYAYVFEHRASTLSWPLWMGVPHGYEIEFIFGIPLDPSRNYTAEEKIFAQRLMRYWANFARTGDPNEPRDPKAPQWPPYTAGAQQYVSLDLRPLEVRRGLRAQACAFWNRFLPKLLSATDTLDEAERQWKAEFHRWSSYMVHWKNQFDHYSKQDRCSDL
T1 sequence (Q13639 whole entry): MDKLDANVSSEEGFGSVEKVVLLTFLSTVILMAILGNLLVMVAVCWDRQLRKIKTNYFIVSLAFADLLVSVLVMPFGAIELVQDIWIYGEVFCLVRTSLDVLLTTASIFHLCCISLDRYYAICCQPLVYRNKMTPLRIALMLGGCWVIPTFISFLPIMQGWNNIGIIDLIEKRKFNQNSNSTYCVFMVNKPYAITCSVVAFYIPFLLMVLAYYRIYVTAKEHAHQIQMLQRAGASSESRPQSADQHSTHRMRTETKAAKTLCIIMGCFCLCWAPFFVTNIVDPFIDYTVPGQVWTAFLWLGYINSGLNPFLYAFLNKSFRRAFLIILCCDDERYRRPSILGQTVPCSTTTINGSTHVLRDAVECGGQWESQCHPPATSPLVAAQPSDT

Row | SMILES | Ki [1] [nM] | inhibition [2] [%] | IC50 (Acetylcholinesterase [3]) [nM] | Ki [5] [nM] | further results
1 | CCCCN1CCC(CCC(=O)c2ccc3[nH]ccc3c2)CC1 | 49.6 | 97 | 716 | – | –
2 | COc1c(C(=O)CCC2CCN(CC3CCCCC3)CC2)ccc2[nH]ccc12 | 51 | 100 | 40 | – | –
3 | COc1c(C(=O)CCC2CCN(CC3CCCCC3)CC2)cc(Cl)c2[nH]ccc12 | 40.9 | 100 | 91.4 | 5.1 | inhibition (Acetylcholinesterase [4]): Active; inhibition [6]: Active
4 | COc1c(C(=O)CCC2CCN(CC3CCCCC3)CC2)cc(Cl)c2c1ccn2S(=O)(=O)c1ccccc1 | – | 62 | 559 | – | –
5 | O=C(CCC1CCN(CC2CCCC2)CC1)c1ccc2[nH]ccc2c1 | 25 | 100 | 94 | – | –
6 | O=C(CCC1CCN(CC2CCCCC2)CC1)c1ccc2c(ccn2Cc2ccccc2)c1 | – | 42 | 133 | – | –
7 | COc1cc(N)c(Cl)cc1C(=O)CCC1CCN(CC2CCCCC2)CC1 | – | – | – | 51 | Activity [7]: Active
8 | O=C(CCC1CCN(Cc2ccccc2)CC1)c1ccc2[nH]ccc2c1 | 169 | 90 | 13.3 | 3.3 | –
9 | COc1cc2c(cc1OC)C(=O)C(CC1CCN(Cc3ccccc3)CC1)C2 (centres undefined) | – | 10 | – | – | –
10 | COc1c(C(=O)CCC2CCN(CC3CCCCC3)CC2)cc(Cl)c2c1ccn2C | – | – | 84.4 | – | –
11 | COc1c(C(=O)CCC2CCN(CC3CCCCC3)CC2)cc(Cl)c2c1ccn2Cc1ccccc1 | – | – | 261 | – | –
12 | O=C(CCC1CCN(CC2CCCCC2)CC1)c1cc(Cl)c2[nH]ccc2c1 | 37.5 | 100 | 28.8 | 5.1 | Activity (Mus musculus [8]): 40%; Activity (Mus musculus [9]): inactive
13 | O=C(CCC1CCN(CC2CCCCC2)CC1)c1ccc2[nH]ccc2c1 | 37.5 | 100 | 51 | – | –
14 | CCCCN1CCC(CCC(=O)c2cc(Cl)c(N)cc2OC)CC1 | – | 100 | – | – | –
15 | COc1c(C(=O)CCC2CCN(Cc3ccccc3)CC2)cc(Cl)c2[nH]c([Si](C)(C)C)cc12 | – | 62 | 275 | – | –
16 | COc1c(C(=O)CCC2CCN(Cc3ccccc3)CC2)cc(Cl)c2[nH]ccc12 | 150 | 96 | 20.4 | 5.7 | –
